In data set [1] the test system is Escherichia coli. The data set can be described thus: Antibacterial activity against Escherichia coli by broth dilution assay. The class given is functional. A digest of the protocol: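 MIC99 by broth-dilution assay; antibacterial and culture details are in the Supporting Information.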
Data set [2] is described as follows: Binding affinity to DPH-doped model gram negative bacterial membrane (LPS/DPPE/DMPG lipids) assessed as increase in membrane fluidity by fluorescence anisotrophy. A digest of the protocol: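 Vesicles of LPS, DPPE and DMPG doped with DPH were incubated with compound, and the change in DPH fluorescence anisotropy was recorded. Mean ± SD of three replicates, unpaired two-tailed t-test.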

Data set [3] can be described thus: Solubility in water. The class given is physicochemical. To be noted: buffer.
The test system of data set [4] is Escherichia coli. The data set can be described thus: Antimicrobial activity against compound-pre-treated Escherichia coli by broth dilution assay based drug resistance development assay. The class given is functional, organism-based. Put shortly:
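E. coli pre-treated with compound, then MIC₉₉ redetermined by broth-dilution assay in four replicates; reported as fold change in MIC₉₉ relative to starting value to assess resistance development.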

≈ marks a conversion by molar mass, not a printed value. Calls of active or inactive are those of the source. No cut-off for these calls is given here.

Usually MIC99 stands for the lowest concentration that inhibits either 99% of growth or 99% of the strains tested, depending on the study. In the case of `C[C@H](CCC(=O)OCc1ccccc1)[C@H]1CC[C@H]2[C@@H]3[C@H](OC(=O)CNC(=O)[C@@H](N)Cc4ccc(O)cc4)C[C@@H]4C[C@H](OC(=O)CNC(=O)[C@@H](N)Cc5ccc(O)cc5)CC[C@]4(C)[C@H]3C[C@H](OC(=O)CNC(=O)[C@@H](N)Cc3ccc(O)cc3)[C@]12C`, in the data set with Escherichia coli [1], the MIC99 result is “inactive”.
The same measure, in the same setting: next, `C[C@H](CCC(=O)OCc1ccccc1)[C@H]1CC[C@H]2[C@@H]3[C@H](OC(=O)CNC(=O)CN)C[C@@H]4C[C@H](OC(=O)CNC(=O)CN)CC[C@]4(C)[C@H]3C[C@H](OC(=O)CNC(=O)CN)[C@]12C`: 8 to 128 µM (≈ 6.73 to 108 µg/mL).
For the compound `C[C@H](CCC(=O)OCc1ccccc1)[C@H]1CC[C@H]2[C@@H]3[C@H](OC(=O)CNC(=O)[C@@H](N)Cc4c[nH]c5ccccc45)C[C@@H]4C[C@H](OC(=O)CNC(=O)[C@@H](N)Cc5c[nH]c6ccccc56)CC[C@]4(C)[C@H]3C[C@H](OC(=O)CNC(=O)[C@@H](N)Cc3c[nH]c4ccccc34)[C@]12C.Cl.Cl.Cl`, the result in data set [2] was inactive. Also, in the data set with Escherichia coli [1], the MIC99 result is “inactive”. Further, in data set [3], the solubility result was “Insoluble”.
Turning to `C[C@H](N)C(=O)NCC(=O)O[C@@H]1CC[C@@]2(C)[C@@H](C1)C[C@@H](OC(=O)CNC(=O)[C@H](C)N)[C@@H]1[C@@H]2C[C@H](OC(=O)CNC(=O)[C@H](C)N)[C@]2(C)[C@@H]([C@H](C)CCC(=O)OCc3ccccc3)CC[C@@H]12`, the MIC99 with Escherichia coli [1] was 8 to 128 µM (≈ 7.06 to 113 µg/mL).
As for `NC[C@@H]1O[C@H](O[C@H]2[C@@H](O)[C@H](O[C@@H]3[C@@H](O)[C@H](N)C[C@H](N)[C@H]3O[C@H]3O[C@H](CN)[C@@H](O)[C@H](O)[C@H]3N)O[C@@H]2CO)[C@H](N)[C@@H](O)[C@@H]1O`, the outcome in the data set with Escherichia coli [4] was inactive.
